ChEMBL document CHEMBL2010640, “Perturbing pro-survival proteins using quinoxaline derivatives: a structure-activity relationship study” (Bioorg Med Chem, 2012)
Activity calls are given as the source filed them. The rule behind the calls is not given here.

Key:
HeLa [1] = assay: Induction of apoptosis in human HeLa cells overexpressing Bad3SA at 10 uM after 12 hrs by Hoechst staining; assay type: functional, cell-based
Outline: (§1)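 Doxycycline-inducible HeLa lines (Dox-GFP, Dox-Noxa, Dox-Bad3SA) induced with doxycycline (1 μg/mL) for 3 h, then treated for a further 12 h; ABT-737 tested at 1 μM, other compound at 10 μM, DMSO vehicle. Cells fixed and Hoechst-stained; condensed nuclei counted to give percent cell death.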

HeLa [2] = assay: Induction of apoptosis in human HeLa cells assessed as caspase activation at 1 uM by Hoechst staining; assay type: functional, cell-based
Outline: (§2)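 HeLa cells, 2000 cells/well, treated 6 h (ABT-737 1 μM; other compounds 10 μM, alone or combined); Caspase-Glo 3/7 reagent added, luminescence read after 1 h, RLU normalized to alamarBlue fluorescence. Separately, cell death across doses of the combination scored by Hoechst staining.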

[3] = biological target: Induced myeloid leukemia cell differentiation protein Mcl-1 (Homo sapiens) (UniProt Q07820); assay: Inhibition of Mcl-1 in human HeLa cells overexpressing Bad3SA assessed as increase in caspase3/7 activity at 50 uM after 6 hrs by luminescence analysis; assay type: cell-based
Outline: (§3)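 Dox-Bad3SA HeLa cells (Bad3SA expressed under doxycycline control) exposed to compound for 6 h, with doxycycline or without it. Caspase 3/7 activity read as Caspase-Glo luminescence 1 h after adding reagent. Raw luminescence was normalized to alamarBlue fluorescence to correct for cell number.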

[4] = biological target: Induced myeloid leukemia cell differentiation protein Mcl-1 (Homo sapiens) (UniProt Q07820); assay: Inhibition of Mcl-1 in doxycyclin-stimulated human HeLa cells overexpressing Bad3SA assessed as increase in caspase3/7 activity at 50 uM after 6 hrs by luminescence analysis; assay type: cell-based; outline: as §3
HeLa [5] = assay: Induction of apoptosis in human HeLa cells expressing Bcl-xL assessed as decrease in Mcl-1 level at 1 to 10 uM by Western blot analysis; assay type: functional, cell-based; conditions: TDE = time-dependent effect
Outline: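 HeLa cells exposed to 1, 5 or 10 μM for 12 h (dose response), and Bcl-xL-overexpressing HeLa cells exposed to 10 μM for 3, 6 or 12 h (time course); lysates resolved by SDS-PAGE and blotted for Mcl-1, Bcl-xL and Bcl-2, actin as loading control, DMSO vehicle.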

HeLa [6] = assay: Induction of apoptosis in human HeLa cells assessed as decrease in Mcl-1 level after 12 hrs by Western blot analysis
[7] = biological target: Induced myeloid leukemia cell differentiation protein Mcl-1 (Homo sapiens) (UniProt Q07820); assay: Induction of Mcl-1-mediated apoptosis in doxycyclin-stimulated human HeLa cells overexpressing Bad3SA at 10 uM after 12 hrs by Hoechst staining; assay type: cell-based; outline: as §1
HeLa [8] = assay: Induction of apoptosis in human HeLa cells assessed as decrease in XIAP expression at 10 uM by Western blot analysis; assay type: functional, cell-based
Outline: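 HeLa cells treated 24 h, media and trypsinized cells pooled, lysed in RIPA buffer (pH 8.0); SDS-PAGE and Western blot for XIAP, α-tubulin as loading control.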

[9] = biological target: Bcl-2-like protein 1 (Homo sapiens) (UniProt Q07817); assay: Induction of Bcl-xL-mediated apoptosis in doxycyclin-stimulated human HeLa cells overexpressing Noxa at 10 uM after 12 hrs by Hoechst staining; assay type: cell-based; outline: as §1
HeLa [10] = assay: Induction of apoptosis in human HeLa cells assessed as caspase activation at 1 to 10 uM by Hoechst staining; assay type: functional, cell-based; outline: as §2
[11] = biological target: Induced myeloid leukemia cell differentiation protein Mcl-1 (Homo sapiens) (UniProt Q07820); assay: Induction of Mcl-1-mediated apoptosis in doxycyclin-stimulated human HeLa cells expressing GFP at 10 uM after 12 hrs by Hoechst staining; assay type: cell-based; outline: as §1

Chain of Induced myeloid leukemia cell differentiation protein Mcl-1 (Homo sapiens) (Q07820 whole entry): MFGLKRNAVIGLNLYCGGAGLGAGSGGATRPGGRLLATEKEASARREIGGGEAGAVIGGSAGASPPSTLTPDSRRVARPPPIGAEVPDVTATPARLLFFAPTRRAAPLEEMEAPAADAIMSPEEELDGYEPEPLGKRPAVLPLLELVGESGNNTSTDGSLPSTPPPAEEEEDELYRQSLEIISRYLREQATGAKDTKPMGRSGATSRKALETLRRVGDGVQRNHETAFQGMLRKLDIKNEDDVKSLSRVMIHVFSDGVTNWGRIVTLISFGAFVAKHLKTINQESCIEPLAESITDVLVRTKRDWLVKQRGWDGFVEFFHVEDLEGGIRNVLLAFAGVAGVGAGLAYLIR
Chain of Bcl-2-like protein 1 (Homo sapiens) (Q07817 whole entry): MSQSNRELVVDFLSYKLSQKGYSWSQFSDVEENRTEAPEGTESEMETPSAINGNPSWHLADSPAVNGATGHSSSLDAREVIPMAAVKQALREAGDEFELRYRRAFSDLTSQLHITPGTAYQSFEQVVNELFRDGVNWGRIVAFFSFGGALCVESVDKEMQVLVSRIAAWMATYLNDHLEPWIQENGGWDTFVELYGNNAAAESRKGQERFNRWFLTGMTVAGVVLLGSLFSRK

## O=C(Nc1ccccc1)Nc1ccc2nccnc2c1
HeLa [1]
  Activity: inactive

## O=C(Nc1ccc(Br)cc1)Nc1ccc2nc(-c3ccccn3)c(-c3ccccn3)nc2c1
HeLa [1]
  Activity: inactive

## O=C(Nc1cccc(Br)c1)Nc1ccc2nc(-c3ccco3)c(-c3ccco3)nc2c1
HeLa [1]
  Activity: Active

## CN(C)CC[C@H](CSc1ccccc1)Nc1ccc(S(=O)(=O)NC(=O)c2ccc(N3CCN(Cc4ccccc4-c4ccc(Cl)cc4)CC3)cc2)cc1[N+](=O)[O-]
HeLa [2]
  Activity: inactive

## CC[C@@]1(O)C(=O)OCc2c1cc1n(c2=O)Cc2cc3ccccc3nc2-1
[3]
  inhibition: inactive
[4]
  inhibition: Active

## O=C(Nc1ccc(Br)cc1)Nc1ccc2nc(-c3ccccc3)c(-c3ccccc3)nc2c1
HeLa [1]
  Activity: Active

## O=C(Nc1ccc(Br)cc1)Nc1ccc2nc(-c3cccs3)c(-c3cccs3)nc2c1
HeLa [1]
  Activity: inactive

## O=C(Nc1ccc2nc(-c3ccco3)c(-c3ccco3)nc2c1)Nc1ccccc1Br
HeLa [1]
  Activity: inactive

## O=C(Nc1ccc(Br)cc1)Nc1ccc2nc(-c3ccco3)c(-c3ccco3)nc2c1
HeLa [5]
  Activity: tde
HeLa [6]
  Activity: Dose-dependent effect
[7]
  Activity: Active
HeLa [8]
  Activity: Active
[9]
  Activity: inactive
HeLa [1]
  Activity: Active
HeLa [10]
  Activity: inactive
[11]
  Activity: inactive

## Cc1nc2ccc(NC(=O)Nc3ccc(Br)cc3)cc2nc1C
HeLa [1]
  Activity: inactive
HeLa [10]
  Activity: inactive
